# Bioassay records as filed in PubChem.
# M1 ag – activates the M1 muscarinic receptor. CHO-M1 cells, Fluo-4 calcium fluorescence, agonist mode; hits give high values. B-score at 10 µM. 3% of 64,000 active. AID 626;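 active = fluorescence rise, raw or as B-score row- and column-corrected plate score, outside the 99.7% band of its plate's samples, either direction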
# AP complement – alternative pathway complement inhibition, orthogonal assay; Human serum alternative complement pathway, LPS-coated ELISA, C3 deposition; tested in compound mixtures; inhibition, % at 5 µM; 0.08% of 62,000 active; AID 1235;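 active = inhibition above 30% in each of the two pooled mixtures holding the compound, so the lower value exceeds 30%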;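 note: 0% = serum in Mg-EGTA without compound and 100% = EDTA serum blank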
#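 Test system: human serum complement alternative pathway, C3 deposition onto LPS / Medium: Mg2+-EGTA GVB++ buffer containing human serum at 1:15 dilution / Probe or stimulus: Plate-bound LPS / Times: 1 h at 37 °C / Signal: ELISA with HRP anti-human C3 antibody, TMB substrate, absorbance 450 nm / Measure: percent inhibition / Repeats: two pool placements per compound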
# WNV protease inh – blocks West Nile virus NS2B-NS3 protease activity. WNV NS2B-NS3 protease, fluorogenic substrate Ex360/Em465; hits give low values. z-score (test concentration not listed). 0.18% of 65,000 active. AID 577; in the data active = z-score below about -3
# Target sequence (P06935 1371-1501 limits assumed): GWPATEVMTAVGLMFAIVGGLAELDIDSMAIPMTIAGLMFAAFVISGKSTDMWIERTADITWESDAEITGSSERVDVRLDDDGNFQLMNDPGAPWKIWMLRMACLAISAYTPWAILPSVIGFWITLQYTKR
# Target sequence (P06935 1502-1679 limits assumed): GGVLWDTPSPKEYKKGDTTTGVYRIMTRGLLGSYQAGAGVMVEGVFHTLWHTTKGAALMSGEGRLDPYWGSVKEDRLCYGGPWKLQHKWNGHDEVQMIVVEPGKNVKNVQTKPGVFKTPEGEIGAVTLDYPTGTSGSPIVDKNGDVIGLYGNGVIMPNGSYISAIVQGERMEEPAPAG
# Ecoli WT expand – E. coli BW25113 growth inhibition, expanded screen. 0.15% of 98,000 active. OD600 absorbance. growth inhibition, % at 100 µM;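 active = growth inhibition above about 50% at one test dose, limit read from the data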;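 note: growth measured after 20 h incubation at 37 °C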
# M1 antag – antagonists of rat M1 muscarinic receptor. AID 628. CHO-M1 cells, Fluo-4 calcium, ACh EC80 antagonist mode; hits give low values. B-score at 10 µM. 3.4% of 64,000 active;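 active = calcium fluorescence response, raw or row-and-column corrected B-score, differing from the plate sample mean either way at a set confidence level, mostly lower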
# tolC growth inh – blocks growth of E. coli BW25113 tolC mutant; 2.2% of 65,000 active; OD615; growth inhibition, % at 10 µM (by protocol);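 active = growth inhibition at or above a cutoff equal to the mean over every tested compound plus 3 SD, cut at about 60% in these data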;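 note: growth measured after 20 h incubation at 37 °C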
#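 Test system: tolC-deleted E. coli BW25113; medium: LB with kanamycin 50 µg/mL; compound: single-point testing at 10 µM; incubation: 20 h compound exposure of bacteria at 37 °C; signal: OD at 615 nm; evaluation: growth inhibition in percent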
# M1 antag confirm – confirmation of rat M1 muscarinic receptor antagonists | shares compounds with M1 antag | CHO-M1 cells, Fluo-4 calcium, ACh EC80 antagonism; hits give low values | calcium response (max-min fluorescence) at 10 µM | 43% of 1,700 active;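 active = calcium response below the same-plate mean of wells given acetylcholine alone at its 80%-effect dose, minus 3 SD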;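 note: raw fluorescence intensity difference in arbitrary instrument units and not normalized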
# mGluR4 antag – mGluR4 (human) activity, M1 antagonist secondary assay; shares compounds with M1 antag; CHO-mGluR4 calcium flux, Fluo-4 fluorescence, glutamate EC80; hits give low values; fluorescence response (max-min) at 10 µM; 0.9% of 1,700 active;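 active = fluorescence response below the plate's average for near-maximal glutamate wells, less 3 SD of those wells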;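 note: raw unnormalized fluorescence span taken in the window right after glutamate addition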
# Starred values were filed as active, the others as inactive; / = no result given. Rows were chosen to be rich in hits. Some 5.2% of all compounds tested hit in one or more screens of this group.
SMILES,M1 ag,AP complement,WNV protease inh,Ecoli WT expand,M1 antag,tolC growth inh,M1 antag confirm,mGluR4 antag
COCCn1c(C23CC4CC(CC(C4)C2)C3)n[nH]c1=S,0.98,8,-0.25,3,-2.8*,25,610,257
COc1ccc(-c2ccc(SCC(=O)NCc3ccco3)nn2)cc1,0.039,-8,1.3,4,-13*,-10,584,211
COc1cccc(CNC(=O)C2CCCN(c3nc4ccccc4o3)C2)c1 (stereo not given),-0.093,6,-0.89,-1,-1.9*,-7,643,229
O=C(NCCN1CCOCC1)C1CCN(c2nc3ccccc3o2)CC1,0.17,-1,1,3,-2.2*,-12,458*,244
O=C(OCCN1CCCCC1)c1ccccc1Cl,-0.096,25,-0.88,5,-2.6*,-19,543,230
O=C1c2ccccc2CN1CCNS(=O)(=O)c1ccc(Cl)cc1,-0.063,4,0.38,4,-1.8*,-4,674,261
Cc1cccc(-c2noc(CN(C(=O)c3ccc4c(c3)OCO4)C(C)C)n2)c1,1,-3,-0.01,0,-0.54,13,/,/
CC(C)CCn1c(NCCN(C)C)nc2c1c(=O)[nH]c(=O)n2C,0.074,3,0.47,1,-4*,-42,601,274
c1coc(CNc2nc(N3CCCCC3)nc3ccccc23)c1,2.7,23,-0.67,31,-1.5*,71*,465,203
CSc1ccc(S(=O)(=O)N2CCN(Cc3ccc4c(c3)OCO4)CC2)cc1,-0.16,9,-0.88,-12,-2.1*,35,440,208
COc1cc(OC)c(C2=NOC(C(=O)O)C2)cc1Cl (stereo not given),-1.2,16,0.68,-3,-1.4,-12,/,/
CCC1CCCCN1CCCNC(=O)c1cn(CC(C)C)c(=O)c2cc(OC)c(OC)cc12 (stereo not given),0,10,/,7,-1.2*,-23,458*,250
COc1ccccc1C(=O)NC(C)C(c1cccs1)N1CCOCC1 (stereo not given),-0.29,/,0.05,-6,-3.5*,1,656,249
COCCOC(=O)c1[nH]c2c(c1C)C(=O)C(C(=O)OC)C(C)C2 (stereo not given),-0.76,1,-0.18,2,1,-11,/,/
CS(=O)(=O)N(CC(=O)O)c1ccc2c(c1)OCO2,-0.035,8,1.4,3,-4.1*,-2,655,254
CCCNS(=O)(=O)c1ccc(CCC(=O)N2CCC(C)CC2)cc1,0.04,9,0.31,-3,-2*,13,643,253
Cc1ccc(CCP(=O)(O)CN2CCCCC2)cn1,-0.13,2,-0.32,/,0.6,-14,/,/
Cc1cc(=O)[nH]c(=S)n1-c1ccccc1,-0.13,5,0.65,-15,-1.2*,-23,653,229
CCCC(CCC(=O)NC1CCCCC1)C(=O)O (stereo not given),-0.61,16,-0.07,-1,0.43,-6,/,/
O=C(CSc1ncnc2c1nnn2-c1ccc(F)cc1)NCC1CCCO1 (stereo not given),0.19,-3,-0.35,6,-1.3,8,/,/
O=C1COc2ccc(C(=O)CSc3nnc(-c4cccs4)n3Cc3ccccc3)cc2N1,-0.94,14,0.35,-4,0.7,25,/,/
COc1c(C)cccc1C(=O)Nc1ccc(N2CCOCC2)c(Cl)c1,/,/,/,0,/,/,/,/
COC(=O)c1c(NC(=O)CC2NCCNC2=O)sc2c1CCCC2 (stereo not given),-2,18,-1.5,9,-0.52,-4,/,/
CC(O)CNC(=O)C1CCN(Cc2ccc(OCc3ccccc3)cc2)CC1 (stereo not given),-0.39,-4,-0.92,5,-4.8*,-11,572,232
COc1ccc(C(=O)Nn2c(SCC(=O)NCC3CCCO3)nc3ccccc3c2=O)cc1 (stereo not given),-0.79,1,-0.41,0,-6.9*,1,575,229
SMILES,M1 ag,AP complement,WNV protease inh,Ecoli WT expand,M1 antag,tolC growth inh,M1 antag confirm,mGluR4 antag
CC(C)(C)OC(=O)N1CCC[C@H]1c1nnc(SCc2ccccc2Cl)o1,-1.7,-5,0.23,2,0.0047,36,/,/
COCCN=C1Sc2nc3ccc(C)cc3cc2CN1Cc1ccco1,/,/,/,-2,/,/,/,/
O=C(CSCc1cnn(-c2ccccc2)c1-n1cccc1)NCCN1CCOCC1,-0.079,16,0.09,9,-2.7*,-6,520*,160
FC(F)(F)c1cc(-c2ccco2)nc(NCc2ccccc2)n1,0,3,-0.95,3,0.92,19,/,/
c1ccc(Nc2ccccc2Nc2ccccn2)nc1,-0.014,4,0.2,11,-0.16,-2,/,/
CCOC(=O)C1CCN(S(=O)(=O)c2cccc(-c3cn4ccccc4n3)c2)CC1,0.45,15,0.32,-1,-3.1*,8,601,247
CC(C)CC(c1nnnn1Cc1ccccc1)N1CCN(C(=O)c2ccco2)CC1 (stereo not given),-0.059,1,-0.86,0,-1.7,8,/,/
CC(=O)c1cccc(NC2c3ccccc3C(=O)N2Cc2ccc3c(c2)OCO3)c1 (stereo not given),2.6,7,-0.41,0,-3*,5,502,190
COc1ccc(N/C(C)=C2/C(=O)C(=O)N(CCO)C2c2ccc([N+](=O)[O-])cc2)cc1 (stereo not given),/,/,/,-5,/,/,/,/
CCc1c(C)nc2ncnn2c1NCc1cccs1,/,/,/,4,/,/,/,/
N#CCSc1nc2c(cc1C#N)CCCCCC2,0.062,/,-1.2,-6,-5.3*,4,205*,259
CN(C)S(=O)(=O)c1cc(S(=O)(=O)N(C)C)c(Cl)cc1N,-0.26,24,-1.1,-1,-0.0085,-2,/,/
CC1CCN(C(=O)CCc2ccc(S(=O)(=O)NC(C)(C)C)cc2)CC1,/,/,/,-6,/,/,/,/
CSc1ccc(C(C(C(=O)c2cccs2)N2CCOCC2)N2CCOCC2)cc1 (stereo not given),0.64,8,-0.66,-7,-3.4*,9,537,170
CC(C)CCN(C)C1CCN(S(=O)(=O)c2cccc(C(F)(F)F)c2)CC1,-0.11,12,-0.07,3,-9*,-5,215*,214
O=C(c1ccc(Cl)cc1)c1oc2ccccc2c1CS(=O)c1ccccc1 (stereo not given),/,/,/,-7,/,/,/,/
COc1cc2c(C(=O)NCc3ccc(C)o3)cn(CC(C)C)c(=O)c2cc1OC,0.041,18,0.01,-8,0.23,0,/,/
